Target: P2Y purinoceptor 1 (Meleagris gallopavo, UniProt P49652)
Test: Agonist activity at turkey P2Y1R expressed in 1321N1 cells assessed as increase in intracellular calcium concentration by spectrofluorimetry
Summary of the method: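 Cell suspensions were treated with nucleotide at various concentrations at 37 °C in 10 mM Hepes-buffered saline pH 7.4 with 1 mM CaCl2 and 1 mM MgCl2. Maximal [Ca2+]i rise was read by dual-excitation spectrofluorometry and fitted to give EC50. Three experiments on separate days.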

Chain of P2Y purinoceptor 1 (P49652 whole entry): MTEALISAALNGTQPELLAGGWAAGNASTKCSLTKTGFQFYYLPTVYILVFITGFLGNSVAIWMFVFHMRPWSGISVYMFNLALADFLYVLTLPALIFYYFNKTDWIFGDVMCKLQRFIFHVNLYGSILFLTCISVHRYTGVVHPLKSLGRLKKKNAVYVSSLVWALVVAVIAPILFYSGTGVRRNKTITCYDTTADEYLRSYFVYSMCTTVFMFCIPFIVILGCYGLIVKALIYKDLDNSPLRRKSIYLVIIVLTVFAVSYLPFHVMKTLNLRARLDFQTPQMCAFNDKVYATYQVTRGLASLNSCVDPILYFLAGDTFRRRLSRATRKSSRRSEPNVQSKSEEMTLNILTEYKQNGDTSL

Work on B[P@@](=O)(OC[C@H]1O[C@@H](n2cnc3c(N)nc(SC)nc32)[C@H](O)[C@@H]1O)OP(=O)(O)O yielded an EC50 of 34 nM.
